Screening data as filed in PubChem BioAssay.
Compounds with a hit are over-represented: about 2.9% of the library has one in this group of screens.
MC4R barr agon: human MC4R agonism via beta-arrestin; U2OS MC4R beta-arrestin complementation, luminescence; percent of melanotan II response, DMSO zero; actives 0.98% (n = 360,000); activation, % at 8.9 µM;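 active means activation above a per-plate cutoff, the mean activation of sample wells on that plate plus 3 SD, cut at about 8% in these data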
Target sequence (P32245 whole entry, looked up): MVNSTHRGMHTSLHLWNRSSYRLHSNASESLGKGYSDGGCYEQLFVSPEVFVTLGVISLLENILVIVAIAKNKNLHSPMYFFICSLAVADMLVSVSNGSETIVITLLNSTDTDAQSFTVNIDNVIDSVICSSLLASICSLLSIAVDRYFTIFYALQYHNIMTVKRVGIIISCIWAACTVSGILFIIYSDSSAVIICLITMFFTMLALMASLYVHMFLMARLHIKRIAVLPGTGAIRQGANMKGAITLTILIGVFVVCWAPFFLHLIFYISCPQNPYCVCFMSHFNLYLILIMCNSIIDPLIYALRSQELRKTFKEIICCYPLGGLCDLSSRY
Calb FLC: affects C. albicans growth with fluconazole; actives 0.57% (n = 300,000); growth inhibition, % (concentration not given with the values); C. albicans CaCi-2 + fluconazole, Alamar Blue growth, 48 h;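 active means growth inhibition above about 58% in most replicates, limit read from the data, passing the limit was not always enough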;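 further: all wells also contain fluconazole at 8 µg/ml as a sub-toxic cotreatment; 0% = median of DMSO wells and 100% = median of geldanamycin control wells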
Efflux pump inh: inhibitors of Candida antifungal efflux pumps expressed in yeast; S. cerevisiae Candida pump triplex, Nile Red efflux; inhibition, % at 10 µM; actives 0.44% (n = 330,000); AID 485275;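 active means plate passing quality check with inhibition over a set limit, or well fluorescence over plate mean plus 4 SD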;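 further: Nile Red retained in pooled yeast measured as flow cytometry median fluorescence; 0% = buffer negative control and 100% = Enniatin B positive control; higher means more Nile Red kept so more efflux inhibition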
GalR3 antag: blocks the human galanin receptor 3. inhibition, % at 3 µM. AID 651719. O60755. HEK293 GalR3-CNG cAMP membrane potential fluorescence; galR3 body fused to GalR1 C-terminus. actives 0.44% (n = 360,000);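 active means inhibition above the screen-wide average plus 3 SD, cut at about 13% in these data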;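 further: forskolin and galanin both at EC90 stimulate the cells; cAMP rise reported by CNG channel membrane potential dye signal; 0% = forskolin plus galanin with DMSO and 100% = forskolin alone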
Target sequence (O60755 1-299 limits assumed): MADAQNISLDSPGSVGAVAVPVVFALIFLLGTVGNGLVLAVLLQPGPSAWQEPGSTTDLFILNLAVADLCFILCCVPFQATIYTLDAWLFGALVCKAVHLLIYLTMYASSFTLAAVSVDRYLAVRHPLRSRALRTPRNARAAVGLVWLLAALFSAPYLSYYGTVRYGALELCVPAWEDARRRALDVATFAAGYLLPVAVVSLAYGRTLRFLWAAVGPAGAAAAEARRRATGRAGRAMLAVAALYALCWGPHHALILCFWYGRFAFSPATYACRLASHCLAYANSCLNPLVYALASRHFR
MC4R antagonist: antagonists of human melanocortin 4 receptor (MC4R) | P32245 | MC4R-expressing cells, MTII-stimulated cAMP, LANCE TR-FRET | inhibition, % at 6.5 µM | actives 0.48% (n = 360,000) | AID 540295;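 active means inhibition above its plate's cutoff, the mean of tested wells on that plate plus 3 SD, cut at about 29% in these data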;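 further: 0% = Melanotan II alone and 100% = Melanotan II plus saturating MCL0020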
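Material: U2OS-MC4R stable cell line | Reagent: Melanotan II challenge after compound preincubation | Doses: One concentration, 6.5 µM nominal | Incubation: 30-min compound preincubation, 1-h Melanotan II challenge, 1-h detection, room temperature | Signal: TR-FRET cAMP assay | Replicates: One well per compound, no replicates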
TAG inh: triacylglycerol accumulation inhibition; H9c2 cells, Nile Red lipid (TAG) fluorescence; cells loaded with 200 µM oleic acid; inhibition, % at 12.5 µM; actives 0.66% (n = 230,000);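 active means pattern-corrected inhibition of lipid staining of at least 50% with the nuclear-stain viability signal not falling by more than 50%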;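 further: 0% = DMSO wells and 100% = triacsin C control wells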
Active calls of the source: *; nt = not tested or not shown; ! = not active in a repeat.

SMILES	MC4R barr agon	Calb FLC	Efflux pump inh	GalR3 antag	MC4R antagonist	TAG inh
CCOC(=O)c1ccc(NC(=O)c2ccc(CO)c(C(=O)NC3CCN(C(=O)OCC)CC3)c2)cc1	0	104*	0	2	9	7
COc1cc(NC(=O)Nc2cccn3nc(COCCO)nc23)cc(OC)c1OC	0	nt	nt	-7	-1	16
CCOC(=O)C1CCCN(S(=O)(=O)c2ccc(S(=O)(=O)N(CC)CC)cc2)C1 (configuration not stated)	-4	-28	0	92*	5	-33
Fc1cccc2sc(Nc3nnc(-c4ccco4)o3)nc12	-5	85*	0	-6	1	4
COc1ccc(N2C(c3ccsc3)=Cc3cc4c(cc3C2c2c[nH]c3ccccc23)OCO4)cc1 (configuration not stated)	nt	nt	nt	-6	nt	nt
CCC(=O)NC(c1cc(Cl)c2ccccc2c1O)C1CC1 (configuration not stated)	-2	nt	0	-3	3	-17
Cc1cc(C(C)(C)C)ccc1OC(=O)C1=CC=CN2CCS(=O)(=O)N=C12	-1	nt	nt	-4	3	-2
COC(=O)[C@]12C[C@H](CC(=O)N3CCCCC3)C(=O)N(Cc3ccccc3)C1=C[C@H](C1CCCC1)O[C@@H]2C	nt	nt	nt	-5	nt	nt
O=C(CSc1nnc2n(C3CCCC3)c(=O)c3ccccc3n12)N1CCCCCC1	-1	1	0	-11	11	nt
Cc1ccc(Cn2c(=O)c3ccccc3n3nc(C)cc23)cc1	8.2*	3	0	-4	0	-71
COc1ccc(NC(=O)c2cc(C3CCCCN3S(=O)(=O)c3c(C)noc3C)on2)c(C)c1 (configuration not stated)	1	nt	nt	-5	7	12
CC(=O)Nc1ccc(S(=O)(=O)NNC(=O)COc2cc(C)ccc2C(C)C)cc1	-1	0	0	-1	13	5
Cc1cc(-c2nnc(SCC(=O)Nc3nc(-c4ccc(Cl)cc4)cs3)o2)no1	-2	7	0	-6	11	15
O=C(O)C1(Nc2ccc(Br)cc2)CCCC1	-1	nt	nt	-1	2	1
COc1cccc(-c2nc3nc(C)cc(C)n3c2NC2CCCC2)c1	nt	nt	nt	-4	nt	nt
C[C@H](NC(=O)[C@@H]1CCCN1C(=O)OC(C)(C)C)c1ccccc1	nt	nt	nt	-5	nt	nt
COC(=O)/C(=C\c1ccc([N+](=O)[O-])o1)NC(=O)c1ccccc1	-1	102*	0	0	10	-37
COc1cccc(/C=N/NC(=O)c2c(C)nc3ccc(Br)cn23)c1O	-1	109*	0	nt	7	nt
COC(=O)CCC/C=C1/SCC(NC(=O)c2ccccc2)C1=O (configuration not stated)	-5	-2	0	13*	-17	nt
O=C(COC(=O)/C=C/c1ccc(Cl)cc1Cl)NCCC1=CCCCC1	0	13	0	-13	4	nt
O=C(C(=O)N1CCC(Cc2ccccc2)CC1)c1ccccc1Br	nt	nt	nt	-2	nt	nt
CN(C)CCN1CCN(C2CN(CCc3ccccc3)S(=O)(=O)C2)CC1 (configuration not stated)	nt	nt	nt	-5	nt	nt
Cc1cc(Cl)ccc1NNC(=O)c1c(C)noc1C	0	82*	0	-4	9	8
Cc1ccsc1C(=O)OCC(=O)Nc1ccc(Cl)cc1C(F)(F)F	1	9	0	-1	16	nt
CCC(O)(CC)C(=O)NN(C(=O)CCl)c1ccccc1	-1	6	0	-2	3	20
SMILES	MC4R barr agon	Calb FLC	Efflux pump inh	GalR3 antag	MC4R antagonist	TAG inh
Cn1c(CSc2nc3ccccc3n2C)nc2ccccc21	-2	26	0	-4	7	4
COc1ccc(OC)c(C2=Nn3c(nnc3-c3cc(OC)c(OC)c(OC)c3)SC2)c1	0	-12	0	5	-41	nt
Cc1cccc(CSc2cccc3cccnc23)c1	-3	-13	0	-3	-7	50*
CSc1ccc(C(=O)Nc2cc(S(=O)(=O)N3CCOCC3)ccc2N2CCOCC2)cc1[N+](=O)[O-]	-1	nt	nt	-6	12	9
O=C(c1ccccc1)N1N=C(c2cccs2)CC1c1ccccc1O (configuration not stated)	8.4*	27	0	-10	-1	6
Cc1ccc(/C=C/C(=O)c2ccccc(=O)c2O)c(C)c1	5	92*	0	-2	2	nt
CC(C)N(Cc1nccn1C)C(=O)c1cc(COc2ccc3ncccc3c2)on1	-1	6	0	-10	-4	-25
NC(=S)n1[nH]c(-c2ccc([N+](=O)[O-])cc2)c(N=Nc2cccc([N+](=O)[O-])c2)c1=O	-4	100*	nt	-7	22	5
O=C(Nc1ccc(OCc2ccccc2Cl)cc1)c1cccnc1	-1	114*	0	-10	0	nt
Cc1ccc(-c2ccc(/C=N\NC(=O)c3cc4c(ccc5ccccc54)o3)o2)cc1[N+](=O)[O-]	-1	3	0	3	6	64*
CC(=O)c1c(C)[nH]c(C(=O)Nc2ccc(C)c(C)c2)c1C	2	96*	0	6	9	-20
COc1ccc(OCc2nnc(NC(=O)Nc3ccccc3F)s2)cc1	8.3*	-20	0	-5	14	13
Cc1onc(-c2c(F)cccc2Cl)c1C(=O)NNC(=O)C1CCN(Cc2ccccc2)CC1	-4	92*	0	-8	5	4
CC(=O)Nc1ccc(NC(=O)CSc2ccc3nnc(CCNS(=O)(=O)c4ccc(C)cc4)n3n2)cc1	1	77*	0	1	-8	nt
CCCCNC(=O)c1nc(-c2cccnc2)oc1-c1ccc(OC(F)(F)F)cc1	nt	nt	nt	-7	nt	nt
Cc1ccc(C(=O)N/C(=C\c2ccc(-c3ccccc3[N+](=O)[O-])o2)C(=O)NCCN(C)C)cc1	-1	-2	0	-2	-11	57*
CCCn1nnnc1NC(=O)c1ccc2ccccc2c1	-3	116*	0	-3	-8	nt
COc1cnc(-c2ccccn2)nc1Sc1cccc(Cl)c1	1	91*	0	-5	0	nt
Cc1ccc(C)c(N2CCN(C(=O)CCc3nc(-c4cccc(Cl)c4)no3)CC2)c1	-2	nt	0	-3	2	4
O=C(NCCc1ccc(Cl)cc1)C1CCC(CNc2nc(=S)[nH]c3ccccc23)CC1 (configuration not stated)	16*	-2	0	-5	7	8
Cc1cc(NC(=O)CSc2nc(C(C)C)nc3sc(C)c(C)c23)no1	8.4*	15	0	1	-4	nt
Cc1[nH]nc2nc(SCC(=O)NCCC3=CCCCC3)n(-c3ccc(Br)cc3)c(=N)c12	49*	2	0	-8	18	nt
CN1C[C@H](C(=O)N[C@]2(C)O[C@@]3(O)[C@@H]4CCCN4C(=O)[C@H](Cc4ccccc4)N3C2=O)CC2c3cccc4[nH]cc(c34)C[C@H]21 (some centres not stated)	0	nt	0	-7	6	12
